Reference: ChEMBL document CHEMBL4118021, “Studies of TAK1-centered polypharmacology with novel covalent TAK1 inhibitors” (Bioorg Med Chem, 2017)
One block for each compound: values may come before it. Calls of active or inactive are those of the source. The calls are words filed in the database; no cut-off is given here.

Key:
[1] = target: 14-3-3 protein theta (Homo sapiens) (UniProt P27348); experiment: Binding affinity to YWHAQ in human NCI-H23 cells at 1 uM by mass spectrometry based pull down assay; type: cell-based
[2] = target: A-kinase anchor protein 12 (Homo sapiens) (UniProt Q02952); experiment: Binding affinity to AKAP12 in human NCI-H23 cells at 1 uM by mass spectrometry based pull down assay; type: cell-based
In short: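 NCI-H23 or NCI-H358 cells were grown and lysed. Lysates were incubated overnight at 4 °C with 1 μM biotinylated covalent probe or DMSO, then pulled down on streptavidin beads. Proteins were run on polyacrylamide gels and stained with Coomassie. Bands were excised, digested and identified by mass spectrometry.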

[3] = target: Cysteine and glycine-rich protein 2 (Homo sapiens) (UniProt Q16527); experiment: Binding affinity to CSRP2 in human NCI-H23 cells at 1 uM by mass spectrometry based pull down assay; type: cell-based
[4] = target: Serine/threonine-protein kinase WNK1 (Homo sapiens) (UniProt Q9H4A3); experiment: Binding affinity to WNK1 in human NCI-H23 cells at 1 uM by mass spectrometry based pull down assay; type: cell-based
[5] = target: TGF-beta-activated kinase 1 and MAP3K7-binding protein 3 (Homo sapiens) (UniProt Q8N5C8); experiment: Binding affinity to TAB3 in human NCI-H23 cells at 1 uM by mass spectrometry based pull down assay; type: cell-based
[6] = target: Calponin-2 (Homo sapiens) (UniProt Q99439); experiment: Binding affinity to CNN2 in human NCI-H23 cells at 1 uM by mass spectrometry based pull down assay; type: cell-based
[7] = target: T1, Dual specificity mitogen-activated protein kinase kinase 4 (Homo sapiens) (UniProt P45985); experiment: Binding affinity to MAP2K4 in human NCI-H23 cells at 1 uM by mass spectrometry based pull down assay; type: cell-based
T1 sequence (whole entry): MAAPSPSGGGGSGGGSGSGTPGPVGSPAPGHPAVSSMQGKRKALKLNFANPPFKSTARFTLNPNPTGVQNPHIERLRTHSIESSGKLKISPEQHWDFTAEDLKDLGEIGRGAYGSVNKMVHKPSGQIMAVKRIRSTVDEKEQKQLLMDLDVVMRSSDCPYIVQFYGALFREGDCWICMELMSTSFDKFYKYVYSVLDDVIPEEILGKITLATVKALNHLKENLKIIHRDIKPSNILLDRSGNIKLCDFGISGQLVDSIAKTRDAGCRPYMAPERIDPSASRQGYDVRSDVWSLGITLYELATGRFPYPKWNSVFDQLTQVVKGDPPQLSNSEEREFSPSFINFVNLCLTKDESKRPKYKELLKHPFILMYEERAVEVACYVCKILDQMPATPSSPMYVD

[8] = target: Tropomyosin alpha-3 chain (Homo sapiens) (UniProt P06753); experiment: Binding affinity to TPM3 in human NCI-H358 cells at 1 uM by mass spectrometry based pull down assay; type: cell-based
[9] = target: Signal transducer and activator of transcription 1-alpha/beta (Homo sapiens) (UniProt P42224); experiment: Binding affinity to STAT1 in human NCI-H358 cells at 1 uM by mass spectrometry based pull down assay; type: cell-based
[10] = target: DNA mismatch repair protein Msh2 (Homo sapiens) (UniProt P43246); experiment: Binding affinity to MSH2 in human NCI-H358 cells at 1 uM by mass spectrometry based pull down assay; type: cell-based
[11] = target: Phosphoinositide 3-kinase regulatory subunit 4 (Homo sapiens) (UniProt Q99570); experiment: Binding affinity to PIK3R4 in human NCI-H358 cells at 1 uM by mass spectrometry based pull down assay; type: cell-based
[12] = target: Importin subunit beta-1 (Homo sapiens) (UniProt Q14974); experiment: Binding affinity to KPNB1 in human NCI-H358 cells at 1 uM by mass spectrometry based pull down assay; type: cell-based
[13] = target: Hippocalcin-like protein 1 (Homo sapiens) (UniProt P37235); experiment: Binding affinity to HPCAL1 in human NCI-H358 cells at 1 uM by mass spectrometry based pull down assay; type: cell-based
[14] = target: Protein disulfide-isomerase A3 (Homo sapiens) (UniProt P30101); experiment: Binding affinity to PDIA3 in human NCI-H358 cells at 1 uM by mass spectrometry based pull down assay; type: cell-based
[15] = target: Protein kinase C iota (Homo sapiens) (UniProt P41743); experiment: Inhibition of PKCi in human SKCO1 cells at 1 uM after 4 hrs using biotin labeled DLKLDNVLLDSEGHIK probe by mass-spectrometric analysis relative to control
[16] = target: Serine/threonine-protein kinase Nek8 (Homo sapiens) (UniProt Q86SG6); experiment: Inhibition of NEK8 in human SKCO1 cells at 1 uM after 4 hrs using biotin labeled DLKTQNILLDK probe by mass-spectrometric analysis relative to control; type: cell-based
[17] = target: Phosphatidylinositol 5-phosphate 4-kinase type-2 gamma (Homo sapiens) (UniProt Q8TBX8); experiment: Inhibition of PIP4K2C in human SKCO1 cells at 1 uM after 4 hrs using biotin labeled TLVIKEVSSEDIADMHSNLSNYHQYIVK probe by mass-spectrometric analysis relative to control; type: cell-based
BaF3 = experiment: Antiproliferative activity against mouse BA/F3 cells harboring KRAS G12D mutant after 72 hrs by CellTiter-Glo assay; type: functional, cell-based; settings: BaF3, 72 h
[18] = target: T2, Mitogen-activated protein kinase kinase kinase 7 (Homo sapiens) (UniProt O43318); experiment: Inhibition of TAK1 in RA patient-derived synovial fibroblasts assessed as inhibition of poly(I:C)-induced cytokine secretion at 3 uM preincubated for 3 hrs followed by poly(I:C) stimulation measured after 18 hrs by sandwich immunoassay
T2 sequence (whole entry): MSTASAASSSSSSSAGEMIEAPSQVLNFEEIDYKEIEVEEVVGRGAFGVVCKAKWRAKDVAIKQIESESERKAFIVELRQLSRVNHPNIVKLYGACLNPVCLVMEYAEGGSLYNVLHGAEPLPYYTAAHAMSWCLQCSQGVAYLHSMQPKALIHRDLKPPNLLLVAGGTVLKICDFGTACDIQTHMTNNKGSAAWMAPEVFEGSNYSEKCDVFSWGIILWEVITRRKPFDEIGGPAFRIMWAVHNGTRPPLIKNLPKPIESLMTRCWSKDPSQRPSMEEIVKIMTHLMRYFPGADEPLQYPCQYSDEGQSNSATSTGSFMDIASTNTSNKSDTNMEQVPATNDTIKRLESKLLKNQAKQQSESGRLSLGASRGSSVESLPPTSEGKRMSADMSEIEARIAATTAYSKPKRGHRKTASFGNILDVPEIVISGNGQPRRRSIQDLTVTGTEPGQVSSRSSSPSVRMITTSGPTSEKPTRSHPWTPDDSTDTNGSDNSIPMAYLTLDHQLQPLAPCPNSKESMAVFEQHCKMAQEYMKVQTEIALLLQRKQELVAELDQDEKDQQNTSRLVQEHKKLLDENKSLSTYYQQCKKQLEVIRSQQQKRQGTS
In short: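 Primary RA synovial fibroblasts (donor RA2159) seeded 1000 cells/well and grown ~24 h at 37 °C, 5% CO2. Starved overnight in basal medium, then ~4 h in basal medium with 0.1% BSA. Two adjacent wells pooled per replicate, in biological duplicate. Supernatants diluted 1:3 and run on Luminex 27-plex/21-plex sandwich immunoassays for 48 analytes, with spiked-ligand and mock-supernatant background controls.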

Chain of Signal transducer and activator of transcription 1-alpha/beta (Homo sapiens) (P42224 whole entry): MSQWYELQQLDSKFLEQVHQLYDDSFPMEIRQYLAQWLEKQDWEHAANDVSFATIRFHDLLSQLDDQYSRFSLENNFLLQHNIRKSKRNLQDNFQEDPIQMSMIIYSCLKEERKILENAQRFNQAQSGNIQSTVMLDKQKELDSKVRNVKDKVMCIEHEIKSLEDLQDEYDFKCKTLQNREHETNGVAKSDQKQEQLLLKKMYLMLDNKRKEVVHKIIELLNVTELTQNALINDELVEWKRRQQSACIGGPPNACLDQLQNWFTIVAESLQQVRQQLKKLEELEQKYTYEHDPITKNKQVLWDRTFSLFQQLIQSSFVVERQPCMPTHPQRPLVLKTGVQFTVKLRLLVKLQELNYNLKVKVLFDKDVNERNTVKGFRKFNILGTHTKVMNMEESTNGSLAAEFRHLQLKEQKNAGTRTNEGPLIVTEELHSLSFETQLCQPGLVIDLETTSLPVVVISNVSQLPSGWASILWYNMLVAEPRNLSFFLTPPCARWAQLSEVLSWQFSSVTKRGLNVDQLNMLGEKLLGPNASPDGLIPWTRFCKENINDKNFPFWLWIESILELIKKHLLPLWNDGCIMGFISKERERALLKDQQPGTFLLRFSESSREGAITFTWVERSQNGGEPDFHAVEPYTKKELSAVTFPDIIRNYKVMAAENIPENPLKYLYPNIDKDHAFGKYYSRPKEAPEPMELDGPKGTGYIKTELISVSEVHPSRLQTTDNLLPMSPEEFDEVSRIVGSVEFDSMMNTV
Chain of Serine/threonine-protein kinase WNK1 (Homo sapiens) (Q9H4A3 whole entry, looked up): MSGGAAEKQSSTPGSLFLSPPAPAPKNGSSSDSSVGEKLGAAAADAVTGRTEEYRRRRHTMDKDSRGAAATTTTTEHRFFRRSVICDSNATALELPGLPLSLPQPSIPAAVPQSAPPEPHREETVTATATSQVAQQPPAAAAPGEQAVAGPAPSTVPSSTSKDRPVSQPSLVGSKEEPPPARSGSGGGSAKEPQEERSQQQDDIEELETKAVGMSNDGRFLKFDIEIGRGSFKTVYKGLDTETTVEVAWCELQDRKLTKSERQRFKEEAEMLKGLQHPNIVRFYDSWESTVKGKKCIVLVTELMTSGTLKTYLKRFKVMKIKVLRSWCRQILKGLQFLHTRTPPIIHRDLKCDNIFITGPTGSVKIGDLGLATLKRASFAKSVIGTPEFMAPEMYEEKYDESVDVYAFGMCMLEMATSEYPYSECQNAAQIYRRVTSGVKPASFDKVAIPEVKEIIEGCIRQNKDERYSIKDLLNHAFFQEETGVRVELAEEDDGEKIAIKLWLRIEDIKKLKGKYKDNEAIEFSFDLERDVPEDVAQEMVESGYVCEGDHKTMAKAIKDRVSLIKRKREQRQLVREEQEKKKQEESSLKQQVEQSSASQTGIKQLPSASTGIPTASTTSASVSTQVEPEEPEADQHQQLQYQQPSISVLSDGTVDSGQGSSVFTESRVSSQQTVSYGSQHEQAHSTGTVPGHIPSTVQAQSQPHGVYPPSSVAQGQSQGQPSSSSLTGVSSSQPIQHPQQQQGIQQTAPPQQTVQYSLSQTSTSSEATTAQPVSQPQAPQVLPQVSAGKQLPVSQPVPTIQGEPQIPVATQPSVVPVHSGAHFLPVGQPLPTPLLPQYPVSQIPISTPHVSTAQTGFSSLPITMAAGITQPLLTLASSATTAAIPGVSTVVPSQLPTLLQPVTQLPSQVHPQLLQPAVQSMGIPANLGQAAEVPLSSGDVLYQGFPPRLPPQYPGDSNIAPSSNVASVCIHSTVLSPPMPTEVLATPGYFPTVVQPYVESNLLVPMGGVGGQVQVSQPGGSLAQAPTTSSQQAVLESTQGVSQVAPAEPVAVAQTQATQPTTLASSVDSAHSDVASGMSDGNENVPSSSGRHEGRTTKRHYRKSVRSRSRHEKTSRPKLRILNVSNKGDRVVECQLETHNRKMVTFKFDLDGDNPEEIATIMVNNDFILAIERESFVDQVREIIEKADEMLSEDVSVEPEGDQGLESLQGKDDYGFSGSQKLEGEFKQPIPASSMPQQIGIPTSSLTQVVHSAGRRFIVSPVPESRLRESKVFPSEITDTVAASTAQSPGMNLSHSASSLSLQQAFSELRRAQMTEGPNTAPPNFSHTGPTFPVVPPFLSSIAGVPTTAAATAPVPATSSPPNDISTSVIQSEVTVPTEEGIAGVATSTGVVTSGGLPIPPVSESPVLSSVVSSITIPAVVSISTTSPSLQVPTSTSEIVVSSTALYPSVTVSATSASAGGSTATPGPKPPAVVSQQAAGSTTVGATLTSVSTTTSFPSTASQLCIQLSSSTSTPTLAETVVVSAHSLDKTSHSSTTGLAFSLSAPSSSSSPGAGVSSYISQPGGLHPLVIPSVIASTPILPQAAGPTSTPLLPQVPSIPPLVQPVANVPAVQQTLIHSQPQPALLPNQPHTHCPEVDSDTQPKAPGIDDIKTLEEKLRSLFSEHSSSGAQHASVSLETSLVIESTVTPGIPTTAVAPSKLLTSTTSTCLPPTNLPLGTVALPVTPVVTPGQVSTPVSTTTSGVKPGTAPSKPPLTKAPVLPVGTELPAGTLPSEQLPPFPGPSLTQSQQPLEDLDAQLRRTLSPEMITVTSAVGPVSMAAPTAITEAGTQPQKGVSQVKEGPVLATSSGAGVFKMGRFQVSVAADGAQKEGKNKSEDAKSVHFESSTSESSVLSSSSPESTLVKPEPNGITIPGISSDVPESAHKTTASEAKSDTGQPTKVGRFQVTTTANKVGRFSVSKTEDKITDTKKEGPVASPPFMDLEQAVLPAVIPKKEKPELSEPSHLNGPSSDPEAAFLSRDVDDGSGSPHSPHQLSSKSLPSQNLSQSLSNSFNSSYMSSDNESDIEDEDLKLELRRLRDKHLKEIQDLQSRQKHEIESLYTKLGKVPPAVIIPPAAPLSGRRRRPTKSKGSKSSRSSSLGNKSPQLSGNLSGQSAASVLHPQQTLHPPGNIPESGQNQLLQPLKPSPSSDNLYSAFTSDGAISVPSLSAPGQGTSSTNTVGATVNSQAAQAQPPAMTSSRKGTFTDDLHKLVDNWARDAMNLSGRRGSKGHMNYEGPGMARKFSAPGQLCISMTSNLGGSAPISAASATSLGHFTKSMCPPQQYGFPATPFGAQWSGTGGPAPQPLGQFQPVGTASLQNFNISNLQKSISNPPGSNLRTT
Chain of Protein kinase C iota (Homo sapiens) (P41743 whole entry, looked up): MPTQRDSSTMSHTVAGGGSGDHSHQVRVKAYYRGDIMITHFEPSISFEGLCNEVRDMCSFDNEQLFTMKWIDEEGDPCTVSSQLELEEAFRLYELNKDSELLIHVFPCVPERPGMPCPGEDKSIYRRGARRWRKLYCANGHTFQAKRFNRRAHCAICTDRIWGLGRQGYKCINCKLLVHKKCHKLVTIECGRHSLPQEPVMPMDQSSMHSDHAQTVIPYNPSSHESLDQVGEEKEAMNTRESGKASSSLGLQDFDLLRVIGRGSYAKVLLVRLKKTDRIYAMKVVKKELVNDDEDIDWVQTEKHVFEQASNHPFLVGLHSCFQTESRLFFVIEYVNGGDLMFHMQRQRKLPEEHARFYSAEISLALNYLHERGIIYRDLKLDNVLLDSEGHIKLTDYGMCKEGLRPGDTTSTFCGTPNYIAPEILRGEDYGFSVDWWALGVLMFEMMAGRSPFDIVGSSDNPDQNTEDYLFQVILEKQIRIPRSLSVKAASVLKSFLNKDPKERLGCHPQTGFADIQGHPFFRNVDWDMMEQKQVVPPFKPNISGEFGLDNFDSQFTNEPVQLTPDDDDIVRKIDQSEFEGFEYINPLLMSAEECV
Chain of 14-3-3 protein theta (Homo sapiens) (P27348 whole entry): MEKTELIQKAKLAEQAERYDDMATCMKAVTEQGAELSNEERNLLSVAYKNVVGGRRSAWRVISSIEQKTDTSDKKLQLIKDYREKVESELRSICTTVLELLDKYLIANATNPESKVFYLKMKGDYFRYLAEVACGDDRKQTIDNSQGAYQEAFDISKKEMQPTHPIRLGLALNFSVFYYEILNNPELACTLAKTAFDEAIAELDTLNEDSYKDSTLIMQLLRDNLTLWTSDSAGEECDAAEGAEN
Chain of Tropomyosin alpha-3 chain (Homo sapiens) (P06753 whole entry): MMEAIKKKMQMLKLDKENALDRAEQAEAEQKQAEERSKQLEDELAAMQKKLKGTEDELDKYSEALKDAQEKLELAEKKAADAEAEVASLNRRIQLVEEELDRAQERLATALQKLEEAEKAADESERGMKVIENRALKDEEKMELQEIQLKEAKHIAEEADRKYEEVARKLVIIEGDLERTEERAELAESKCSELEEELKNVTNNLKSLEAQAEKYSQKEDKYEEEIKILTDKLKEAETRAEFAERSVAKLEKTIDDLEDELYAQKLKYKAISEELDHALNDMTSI
Chain of Protein disulfide-isomerase A3 (Homo sapiens) (P30101 whole entry): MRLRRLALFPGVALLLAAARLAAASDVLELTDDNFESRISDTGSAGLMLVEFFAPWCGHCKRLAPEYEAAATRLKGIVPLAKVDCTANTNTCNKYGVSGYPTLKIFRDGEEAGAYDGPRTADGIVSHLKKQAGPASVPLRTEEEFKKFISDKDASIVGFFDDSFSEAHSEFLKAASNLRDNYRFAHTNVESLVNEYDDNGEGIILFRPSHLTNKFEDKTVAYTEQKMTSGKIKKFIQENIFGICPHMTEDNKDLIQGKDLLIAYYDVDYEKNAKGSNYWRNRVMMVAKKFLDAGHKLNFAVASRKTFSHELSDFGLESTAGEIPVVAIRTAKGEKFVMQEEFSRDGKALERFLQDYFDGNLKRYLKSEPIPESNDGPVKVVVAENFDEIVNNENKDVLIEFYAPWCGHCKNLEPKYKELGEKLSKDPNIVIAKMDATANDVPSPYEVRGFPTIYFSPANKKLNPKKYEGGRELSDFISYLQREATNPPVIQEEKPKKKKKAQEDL
Chain of Cysteine and glycine-rich protein 2 (Homo sapiens) (Q16527 whole entry): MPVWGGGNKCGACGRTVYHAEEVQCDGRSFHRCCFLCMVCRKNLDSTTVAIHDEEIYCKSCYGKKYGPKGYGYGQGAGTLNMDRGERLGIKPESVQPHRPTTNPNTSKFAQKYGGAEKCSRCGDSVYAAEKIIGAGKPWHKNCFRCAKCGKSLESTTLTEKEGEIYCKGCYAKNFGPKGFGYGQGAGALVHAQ

Activity [1]: Active
Activity [2]: Active
Activity [3]: Active
Activity [4]: Active
Activity [5]: Active
Activity [6]: Active
Activity [7]: Active
Activity [8]: Active
Activity [9]: Active
Activity [10]: Active
Activity [11]: Active
Activity [12]: Active
Activity [13]: Active
Activity [14]: Active
Compound: C=CC(=O)Nc1ccccc1Nc1nc(Nc2ccc(N3CCN(CCOCCOCCOCCNC(=O)CCCC[C@@H]4SC[C@@H]5NC(=O)N[C@@H]54)CC3)cc2)ncc1Cl

Compound: C=CC(=O)Nc1ccccc1Nc1nc(Nc2ccc(N3CCN(C)CC3)cc2)ncc1Cl
inhibition [15]: -5.7%

Compound: COc1cc(O)c2c(c1)/C=C/C[C@H](O)[C@H](O)C(=O)/C=C\C[C@H](C)OC2=O
inhibition [16]: -9.5%
inhibition [17]: 16.8%
IC50 (BaF3): 4 nM

Compound: C=CC(=O)Nc1ccccc1Oc1nc(Nc2cnn(CCOC)c2)ncc1Cl
inhibition [18]: Active
